The source of these data is the RNAGym collection of RNA variant scans (doi:10.1126/science.aae0568).

Variants at the floor of the assay were thinned out. Some results are limits rather than exact numbers.

To fix the notation:
B1: tRNA (parent)
chain: GUUCCGUUGGCGUAAUGGUAACGCGUCUCCCUCCUAAGGAGAAGACUGCGGGUUCGAGUCCCGUACGGAACG

Variants of B1 are the subject of this data set. The data set is described as follows: yeast fitness relative to wild type (ratio to wild type); higher = fitter; tRNA-Arg(CCU), competitive growth, 37 C, YPD. In short, it runs like this:
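Variants of the tRNA-Arg(CCU) gene were chemically synthesised with a 3% per-site mutation rate across 69 sites and placed at the native genomic locus in Saccharomyces cerevisiae. Six parallel replicates of the pooled strains were competed in YPD at 37°C for 24 hours, and gene amplicons from the start and end populations were read by 100-nucleotide paired-end sequencing. Darwinian fitness relative to wild type was derived from changes in genotype frequencies. Genotypes required ≥ 100 starting reads, and estimates < 0.5 were set to 0.5.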
As for A15G A20G C27U C33U A37U G38C C60U C62A G63U, the yeast fitness is 0.684. For the variant A15G A21G C34U G44A C61A A70C, the yeast fitness is at most 0.5. Take A15C G52A: the yeast fitness is 0.712. On to A15C C34U A57C, for which the yeast fitness came to 0.603. To A15C C22U U26G G52A belongs 0.732; to A15C U32G, 0.504. To A15C U32C belongs 0.767; to A15C G23C, 0.555; to A15C A21U C34A, at most 0.5.

Regarding A15C A40G A65G, the yeast fitness came out at 0.511. With A15G A36G U54A the figure was at most 0.5; with A15C C61A, 0.761; with A15C C61U, 0.713. To A15C A40C A70U belongs at most 0.5; to A15C U28C, 0.737. With A15C G18A C24G the figure was at most 0.5; with A15C C60A C62U, at most 0.5; with A15C A65C, 0.713. In the case of A15C A65U, the yeast fitness stood at 0.841. To A15G A37C C46U C49U belongs at most 0.5; to A15C U28A C30U C34G A43U, at most 0.5; to A15C G56A C61U, 0.614. A15C A21U A36C C49U A69U: the yeast fitness is at most 0.5.

As for A15C C55A A65C, the yeast fitness is at most 0.5. To A15C C34A C46U belongs 0.614. With A15C G58C the figure was 0.575; with A15C C66G, 0.618; with A15C C31U C55G, at most 0.5.

Take A15C C27A U32G C60G: the yeast fitness was at most 0.5. For A15C U54C C66G, the yeast fitness is at most 0.5. Turning to A15C C27G C30U C46A A70U, the yeast fitness is at most 0.5. To A15C G39A belongs 0.664; to A15C G39C, 0.638. With A15C C24A U59C C62U the figure was at most 0.5. Take A15C U26A G38A A40U G50C C60G A70G: the yeast fitness was at most 0.5. With A15G A43C C61A the figure was at most 0.5. Consider A15C A21U, for which the yeast fitness turned out to be 0.546. To A15C C46U C66A belongs 0.55. In the case of A15C C60G, the yeast fitness came to 0.612. To A15C C33G G38C C62A belongs 0.551. With A15C C24G A45G G56A A69C, the yeast fitness is at most 0.5. On to A15C U19A C24G C34G C46U U54C C61A A70U, for which the yeast fitness is at most 0.5.

As for A15C C29U, the yeast fitness was 0.669. To A15C C29A belongs at most 0.5. With A15C G48A C49U U64G C66U the figure was at most 0.5; with A15C C49U A69G, at most 0.5.

A15C U54A C61U A70U: the yeast fitness was 0.645. A15C C29U C31U: the yeast fitness is at most 0.5. On to A15C C24A C46A A57C A69U, for which the yeast fitness was at most 0.5. Regarding A15G A20G C27U, the yeast fitness was determined as 0.732. To A15C C24U A45G G52A belongs at most 0.5; to A15C A43G C46A A70C, at most 0.5; to A15C C31G C33G, at most 0.5.

Take A15G A45U A57C A69C: the yeast fitness was at most 0.5. With A15C C34G C49G C66G G68C the figure was 0.612. With A15G A21C C24G A40U C49U the figure was at most 0.5.

Take A15C G56C: the yeast fitness is 0.685. With A15C C30U A42U C49G the figure was at most 0.5; with A15C U32C A36C A45C C60U, at most 0.5; with A15C U26A A40C, 0.63. On to A15C G23C A65G, for which the yeast fitness is at most 0.5. For the variant A15C A21U A70G, the yeast fitness was at most 0.5.

Consider A15C U19C A37C G51A C60A, for which the yeast fitness is 0.557. In the case of A15C C22U A42U U47A, the yeast fitness was 0.511. To A15G A20C U54A C62U belongs at most 0.5. As to A15C C24U U28A C29G G52A, the yeast fitness came to 0.501.

On to A15C C31U A45U G51C, for which the yeast fitness was at most 0.5. To A15G A20G C27A A40G A45C belongs 0.503; to A15C G17U C46U, 0.633; to A15C A36C G38C C55U C66U, at most 0.5. With A15G A36U C61U A65U the figure was at most 0.5.

Take A15C C24A U32A C55U: the yeast fitness is at most 0.5. Turning to A15C U16A C31G C34U A65U C66G, the yeast fitness is at most 0.5. With A15C C30A A40G C49G U54A C55A A65G A70U the figure was at most 0.5; with A15C U16C A37C A43C, at most 0.5. To A15C A40C belongs 0.609; to A15C A40G, 0.729. To A15C C34G C46A C61U C66G belongs at most 0.5. For the variant A15G A42G, the yeast fitness came to 0.929.

Turning to A15C C22G A57C G63C C66U, the yeast fitness was at most 0.5.

Take A15C A21U C24A C33A C66A: the yeast fitness was at most 0.5. On to A15C U26C G67U A69G, for which the yeast fitness was at most 0.5. With A15C A36U U64A the figure was at most 0.5; with A15C G18C A42C, at most 0.5.

For A15G A43U C46A, the yeast fitness was determined as 0.671. For the variant A15C U53A, the yeast fitness was 0.578. To A15C A42C G48A G50C A65G belongs 0.561; to A15C A43G C46A, 0.526.

With A15G A20U G48A, the yeast fitness stood at 0.66. Take A15C A37U C66U: the yeast fitness was 0.584. On to A15C G17A U28A A65U, for which the yeast fitness was 0.752. With A15C C22G G58C C62U the figure was at most 0.5. Turning to A15C C27A C33U C34A C61U, the yeast fitness was 0.509. To A15C U28G A45G G51C belongs 0.554; to A15C U32C C62U, 0.54. A15C C22G A43C G50A U59C: the yeast fitness was at most 0.5. Take A15G A36G G41A G52A: the yeast fitness is at most 0.5.

For the variant A15G A21C C49U, the yeast fitness was at most 0.5.

For A15C U16C C27U C31G A69C, the yeast fitness was at most 0.5. With A15C A45G G68A the figure was at most 0.5; with A15C G44A, 0.707; with A15C G25A U26C A69U, at most 0.5. With A15C G56A A57C the figure was at most 0.5; with A15C U19C A37C G51A, at most 0.5. With A15G A37U C61A the figure was at most 0.5. A15G A36C C46A C66U: the yeast fitness is at most 0.5.

Regarding A15G A37G G56C, the yeast fitness is at most 0.5.

A15C C30A A57G A69C: the yeast fitness is at most 0.5.

For the variant A15C A42C C55G A70G, the yeast fitness came to 0.72.

For the variant A15G A21G C55G, the yeast fitness is at most 0.5. To A15C G39A G56A belongs at most 0.5; to A15G A20U A45U U64C, 0.593. Take A15C C30G A37C: the yeast fitness was at most 0.5. Take A15C G48A A57G C61A: the yeast fitness was at most 0.5. Turning to A15C U47A G68U, the yeast fitness was 0.57.

On to A15C A45G C55U, for which the yeast fitness was at most 0.5.

A15C G17C C22G C24A C31A G67C: the yeast fitness is 0.752. Consider A15G A37U C62A, for which the yeast fitness was at most 0.5. To A15C A21U C24U A57G G67U belongs 0.542; to A15C U26C G48C, at most 0.5; to A15C G50C, 0.672. For A15C A36U G58A G67A, the yeast fitness is at most 0.5. Turning to A15G A43U G68C, the yeast fitness was 0.581. With A15C U35A A36G G41A U47A the figure was at most 0.5; with A15C C22A G25C U28A A36U U54C A57C, at most 0.5. To A15C C31G A40U G51A belongs at most 0.5. To A15C G23C U64C A65G belongs at most 0.5; to A15C G50C U64C, 0.545. With A15C A42C, the yeast fitness amounted to 0.646. To A15C C27G C30U C46A belongs 0.542. For A15G A36C C46A A65G, the yeast fitness is at most 0.5. With A15C U19C, the yeast fitness came to 1.03. To A15C G17A G68A belongs at most 0.5; to A15C A21U C24A C33A C61U, at most 0.5. As for A15C A42G A43G, the yeast fitness was at most 0.5. Consider A15C C46G A65G C66U, for which the yeast fitness was at most 0.5. To A15C U19C C46A U59A belongs at most 0.5. To A15C C30A A42C C55U belongs at most 0.5; to A15C U28A C34G A37G A43U, at most 0.5; to A15G A37C G56C A65C, at most 0.5. To A15G A20C C24G G41C C46A C62G belongs at most 0.5; to A15C G17U U19A C31U C34A, at most 0.5; to A15C C27U, 0.724. In the case of A15G A45C A69U, the yeast fitness was determined as 0.779. For the variant A15C G25C G52A A57C C60G, the yeast fitness is at most 0.5.

As to A15C U19G C55G, the yeast fitness is at most 0.5.

On to A15G A20G C27A A40G A45C C55U, for which the yeast fitness was at most 0.5.

Consider A15G A21C C33G A43U, for which the yeast fitness came to 0.57.

Take A15C C27U G39C C49G A69C: the yeast fitness is at most 0.5. To A15C C49A belongs 0.637; to A15C C22U, 0.689. With A15C C22G the figure was 0.658. On to A15C U28A C34G A43U, for which the yeast fitness came out at 0.564. Take A15C U28A G39A A65G: the yeast fitness was at most 0.5. On to A15C A37G A57C A69C, for which the yeast fitness was 0.794.

For the variant A15G A37C A69C, the yeast fitness amounted to 0.863. To A15C U28C C34G belongs at most 0.5; to A15C G17C C31A U32C G44C, at most 0.5; to A15C U47G, 0.663. To A15C G23C C31A belongs at most 0.5; to A15C C22A A70U, at most 0.5; to A15C U28G A45G G51C A70G, 0.584.

As for A15G A36G A43U, the yeast fitness was 0.601. To A15C U26G U28C A37G G41A C49G belongs 0.59; to A15G A40U A45G, 0.585; to A15C C31G C49U, 0.638.

In the case of A15G A43G A57U, the yeast fitness amounted to 0.793.
